From ChEMBL document CHEMBL4028881, “Synthesis, Pharmacology, and Molecular Docking Studies on 6-Desoxo-N-methylmorphinans as Potent μ-Opioid Receptor Agonists” (J Med Chem, 2017) come the findings set out here.

In assay [1] the target is Mu-type opioid receptor (Homo sapiens) (UniProt P35372). Description: Displacement of [3H]-DAMGO from recombinant human MOR expressed in CHO cell membranes after 60 mins by liquid scintillation counting. The essentials: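 Competition binding on membranes from CHO cells stably transfected with recombinant human MOR. Affinity is reported as Ki. Values are mean ± SEM of at least three independent experiments.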
Sequence of Mu-type opioid receptor (Homo sapiens) (P35372 whole entry): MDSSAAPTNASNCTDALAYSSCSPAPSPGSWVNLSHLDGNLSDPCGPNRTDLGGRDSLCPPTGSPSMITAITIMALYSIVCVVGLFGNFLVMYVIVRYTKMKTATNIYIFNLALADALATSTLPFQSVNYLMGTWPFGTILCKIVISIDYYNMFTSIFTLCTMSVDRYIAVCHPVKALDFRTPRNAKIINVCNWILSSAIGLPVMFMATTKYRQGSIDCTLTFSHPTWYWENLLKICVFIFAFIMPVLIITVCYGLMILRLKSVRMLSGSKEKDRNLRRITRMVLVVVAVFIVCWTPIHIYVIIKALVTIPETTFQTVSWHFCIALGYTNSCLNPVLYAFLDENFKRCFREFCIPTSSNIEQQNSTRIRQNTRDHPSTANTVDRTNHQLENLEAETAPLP
A general note: In a radioligand displacement assay an active substance lowers the binding of a labelled ligand.

For assay [2] the target is unchanged. As to the kind of experiment: Agonist activity at recombinant human MOR expressed in CHO cell membranes after 60 mins by [35S]GTPgammaS binding assay. It counts as functional. In outline:
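[35S]GTPγS binding stimulated by ligand in membranes from CHO cells stably expressing human MOR. Values are mean ± SEM of at least three independent experiments.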
Background: GTPγS resists hydrolysis and so accumulates on activated G proteins.

Another assay has as its system Mus musculus. As to the kind of experiment: Potency index, ratio of moprhine ED50 for antinociceptive activity in sc dosed […] mouse to compound ED50 for antinociceptive activity in sc dosed CD1 mouse. It counts as functional.
The species named for a further assay is Homo sapiens. As to the kind of experiment: Selectivity ratio of Ki for recombinant human DOR expressed in CHO cell membranes to Ki for recombinant human MOR expressed in CHO cell membranes. The class given is cell-based.

Regarding `CN1CC[C@]23c4c5ccc(O)c4O[C@H]2C(=O)CC[C@@]3(OCc2ccccc2)[C@H]1C5`, the inhibition entry in assay [1] was “Dose-dependent effect”. For the same compound, the Activity result in assay [2] is “Dose-dependent effect”. For the same compound, the “Ratio ED50” value in the assay on Mus musculus was “<=1020”.
`CO[C@@]12CCC[C@]3(C)Oc4c(O)ccc5c4[C@@]31CCN(C)[C@@H]2C5`: the “Ratio ED50” value in the assay on Mus musculus is on record as “<=1020”.
For `CO[C@@]12CCC[C@@H]3Oc4c(O)ccc5c4[C@@]31CCN(C)[C@@H]2C5`, the inhibition entry in assay [1] is “Dose-dependent effect”. Further, in assay [2], the Activity entry was “Dose-dependent effect”. Besides, the “Ratio ED50” value in the assay on Mus musculus is reported as “<=1020”.
`CN1CC[C@]23c4c5ccc(O)c4O[C@H]2CCC[C@@]3(O)[C@H]1C5`: the inhibition result in assay [1] was “Dose-dependent effect”. Also, in assay [2], the Activity entry was “Dose-dependent effect”. In addition, the “Ratio ED50” value in the assay with Mus musculus is “<=1020”.
Turning to `CN1CC[C@]23c4c5ccc(O)c4O[C@H]2CCC[C@@]3(OCc2ccccc2)[C@H]1C5`, the inhibition entry in assay [1] was “Dose-dependent effect”. In the assay filed under Homo sapiens, the Ratio Ki worked out at 21. Also, the Activity entry in assay [2] was “Dose-dependent effect”. The “Ratio ED50” value in the assay with Mus musculus is “<=1020”.
For `CO[C@@]12CCC(=O)[C@]3(C)Oc4c(O)ccc5c4[C@@]31CCN(C)[C@@H]2C5`, the inhibition result in assay [1] was “Dose-dependent effect”. The Activity entry in assay [2] was “Dose-dependent effect”. Further, the “Ratio ED50” value in the assay on Mus musculus was “<=1020”.
Take `CO[C@@]12CCC(=O)[C@@H]3Oc4c(O)ccc5c4[C@@]31CCN(C)[C@@H]2C5`: the inhibition entry in assay [1] was “Dose-dependent effect”. Besides, the Activity result in assay [2] was “Dose-dependent effect”. The “Ratio ED50” value in the assay with Mus musculus was “<=1020”.
